Reference: ChEMBL document CHEMBL1149077, “Synthesis and evaluation of a novel series of pseudo-cinnamic derivatives as antituberculosis agents” (2009)
Converted amounts (≈) assume the structure as drawn.

tested on: Mycobacterium tuberculosis; assay: Antitubercular activity against Mycobacterium tuberculosis H37Rv after 6 days by MTT reduction assay; type: functional; details: 144 h
Summary of the method: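 Strain H37Rv tested in 7H9 broth across serial twofold compound dilutions, bacilli added to each well. Incubated 6 days, then MTT (1 mg/mL) added for one further day. Formazan solubilized and absorbance read at 570 nm. MIC taken as lowest concentration inhibiting growth, with untreated bacilli serving as growth control.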

Structure (SMILES)	MIC
COc1ccc(/C=C/C(=O)NCCc2c[nH]c3ccccc23)cc1	500 µg/mL (≈ 1560 µM)
CC(=O)NCCSC(=O)/C=C/c1ccc(O)cc1	63 µg/mL (≈ 237 µM)
CC(=O)NCCSC(=O)/C=C/c1ccc(OC/C=C(\C)CCC=C(C)C)cc1	0.6 µg/mL (≈ 1.49 µM)
COc1cc(/C=C/C(=O)Sc2ccccc2)ccc1O	8 µg/mL (≈ 27.9 µM)
COc1ccc(/C=C/C(=O)NCCNC(C)=O)cc1	> 500 µg/mL
COc1cc(/C=C/C(=O)NCCc2c[nH]c3ccccc23)ccc1O	8 µg/mL (≈ 23.8 µM)
CC(C)=CCOc1ccc(/C=C/C(=O)NCCc2c[nH]c3ccccc23)cc1	63 µg/mL (≈ 168 µM)
CC(=O)NCCNC(=O)/C=C/c1ccc(OC/C=C(\C)CCC=C(C)C)cc1	0.1 µg/mL (≈ 0.26 µM)
CC(=O)NCCSC(=O)/C=C/c1ccc(OC/C=C(/C)CC/C=C(/C)CCC=C(C)C)cc1	0.6 µg/mL (≈ 1.28 µM)
O=C(/C=C/c1ccc(O)cc1)Sc1ccccc1	8 µg/mL (≈ 31.2 µM)
COc1ccc(/C=C/C(=O)SCCNC(C)=O)cc1	63 µg/mL (≈ 226 µM)
CC(=O)NCCSC(=O)/C=C/c1ccc(OCC=C(C)C)cc1	32 µg/mL (≈ 96 µM)
COc1cc(/C=C/C(=O)SCCNC(C)=O)cc(OC)c1O	125 µg/mL (≈ 384 µM)
CC(C)=CCOc1ccc(/C=C/C(=O)Nc2ccccn2)cc1	16 µg/mL (≈ 51.9 µM)
COc1ccc(/C=C/C(=O)Nc2ccccn2)cc1OC	125 µg/mL (≈ 440 µM)
CC(C)=CCC/C(C)=C/COc1ccc(/C=C/C(=O)NCCc2c[nH]c3ccccc23)cc1	32 µg/mL (≈ 72.3 µM)
COc1cc(/C=C/C(=O)SCCNC(C)=O)ccc1O	125 µg/mL (≈ 423 µM)
CC(=O)NCCNC(=O)/C=C/c1ccc(OCC=C(C)C)cc1	63 µg/mL (≈ 199 µM)
COc1ccc(/C=C/C(=O)Nc2ccccn2)cc1	63 µg/mL (≈ 248 µM)
CC(C)=CCC/C(C)=C/COc1ccc(/C=C/C(=O)Nc2ccccn2)cc1	1 µg/mL (≈ 2.66 µM)
